The source of these data is paper PMC7141409 (Journal of biomolecular NMR, 2019).

For series [1] the following is noted: chymotrypsin-based two-step assay; cited from earlier work.
The subject of series [2] is ^15N-OsIAA11^72−125 (W104-P105 peptide bond). As to the kind of experiment: Nzz-exchange: catalyzed cis-trans exchange of W104-P105. The format is biochemical, rice. The procedure, abridged: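 15N-labeled OsIAA11 72–125 substrate (800μM) with 16μM enzyme (LRT2 mutant or homolog) in NMR buffer (50mM KCl, 20mM KPO4, 3mM TCEP, 5mM NaN3, 0.1% protease inhibitor cocktail, pH=6.67). Protein concentrations were set by A280 using theoretical extinction coefficients. Nzz-exchange spectra were processed to give the observed cis-trans exchange rate (kexobs) of the W104-P105 bond with uncertainties.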

hCypA W121A: hCypA W121A mutant: the “Catalytic activity on W-P substrate” value in series [1] is “negligible catalytic activity”.

In the case of “hCypA: human cyclophilin A [reference compound]”, in series [2] (16μM enzyme, 800μM OsIAA11^72–125), the “Nzz exchange crosspeaks / activity” value is reported as “clear exchange crosspeaks”. In series [2] (1H-15N Nzz exchange, 16μM enzyme, 800μM OsIAA11^72–125, NMR buffer pH=6.67), the Nzz-measured kexobs is 0.69 ± 0.04 s⁻¹. In addition, the “Activity relative to WT LRT2 on OsIAA11” value in series [2] (Nzz, % of WT LRT2 activity) worked out at 110%.
